Assay results from ChEMBL document CHEMBL5136984, “Synthesis and antiproliferative activity of 6BrCaQ-TPP conjugates for targeting the mitochondrial heat shock protein TRAP1” (Eur J Med Chem, 2022).
pIC50: −log10 of the molar value. The source made the active and inactive calls. The rule behind the calls is not given here.

Legend:
HCT-116 [1] = test: Cytotoxicity against human HCT-116 cells assessed as cell viability at 1 uM incubated for 72 hrs by MTT assay relative to control; format: functional; conditions: read-out: Activity
Method in brief: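 MTT read-out after 72 h exposure; 2,500 cells/well seeded and treated 24 h later. MTT solution (5 mg/mL) added for 2 h, medium replaced by DMSO, absorbance at 570 nm corrected for cell-free blanks with compound. Untreated cells taken as 100% metabolic activity. Quadruplicate wells, experiment repeated at least three times.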

[2] = Drug localization in vesicle of human A549 cells at 2 uM measured after 4 hrs by MitoTracker Deep Red based confocal microscopic analysis; conditions: a549, 4 h
HT-29 [3] = test: Induction of mitochondrial membrane potential depolarization in human HT-29 cells assessed as reduction in fluorescence intensity at 0.1 to 1 uM measured after 2 to 6 hrs by TMRE staining based analysis relative to control; format: functional; design: scale not given: the % may be the effect or the level left; conditions: dose 0.1-1 µM, time 2-6 hrs
Method in brief: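 HT-29 cells (2,500/well) seeded the day before, exposed 2, 3 or 6 h at 0.1, 0.5 and 1 µM. CCCP 50 µM for 20 min served as depolarization control. TMRE added at 200 nM final for 20 min at 37 °C, fluorescence read by microplate, relative to untreated cells. 3–8 replicate wells per condition.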

MDA-MB-231 [4] = test: Cytotoxicity against human MDA-MB-231 cells assessed as concentration required for complete tumor growth inhibition incubated for 72 hrs by Celltiter Glo assay; format: functional
Method in brief: (§1)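 MDA-MB-231 cells exposed for 72 h; survival quantified by CellTiter Glo luminescence. GI50 = 50% growth inhibition; TGI = concentration at which final cell number equals the starting number; LC50 and IC50 also derived from the same curves.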

MDA-MB-231 [5] = test: Cytotoxicity against human MDA-MB-231 cells assessed as cell growth inhibition incubated for 72 hrs by Celltiter Glo assay; format: functional, cell-based; conditions: for GI50: MDA-MB-231, time 72 hrs; for pIC50: MDA-MB-231, 72 h; method in brief: as §1
MDA-MB-231 [6] = test: Cytotoxicity against human MDA-MB-231 cells assessed as induction of cell death incubated for 72 hrs by Celltiter Glo assay; format: functional; conditions: read-out: LC50 (the source's name)
Method in brief: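 MDA-MB-231 cells were exposed to compounds for 72 h, and survival was quantified by CellTiter-Glo luminescence. From the curves, GI50 (50% growth inhibition), TGI (cell number equal to that at start), LC50 (end cell number 50% of start) and IC50 (50% inhibition of cell activity) were derived.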

HT-29 [7] = test: Cytotoxicity against human HT-29 cells assessed as cell mortality at 0.1 to 1 uM incubated for 2 to 6 hrs by MTT assay; format: toxicity, cell-based; conditions: ht-29, 1 µM, dose lower 0.1 µM, time lower 2 hrs, dose upper 1 µM, time upper 6 hrs
K562 = test: Cytotoxicity against human K562 cells assessed as induction of cell death incubated for 72 hrs by MTT assay; format: functional; conditions: read-out: LC50 (the source's name)
Method in brief: (§2)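 Cells were seeded at 2,500 per well and treated 24 h later for 72 h, with 4 replicates per condition and at least three independent experiments. MTT (5 mg/mL solution) was added for 2 h, then the medium was replaced by DMSO. Absorbance at 570 nm was blank-corrected using cell-free wells containing compound, and untreated cells were set as 100% metabolic activity.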

HCT-116 [8] = test: Cytotoxicity against human HCT-116 cells assessed as induction of cell death incubated for 72 hrs by MTT assay; format: functional; conditions: read-out: LC50 (the source's name); method in brief: as §2
HT-29 [9] = test: Downregulation of HSP70 protein expression in human HT-29 cells at 0.1 to 0.5 uM incubated for 24 hrs by Western blot analysis; format: functional, cell-based; conditions: dose 0.1-0.5 µM
Method in brief: (§3)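 HT-29 cells treated 24 h, lysed in RIPA with protease inhibitors 30 min on ice. 30 µg protein denatured at 95 °C with β-mercaptoethanol, run on 4–15% stain-free gels, transferred to PVDF. Blocked in 5% milk/TBS-Tween, primary antibody overnight at 4 °C, HRP secondary 1 h, ECL detection. Signals normalized to stain-free total protein. Blots in duplicate.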

HT-29 [10] = test: Cytotoxicity against human HT-29 cells assessed as reduction in viable cells incubated for 72 hrs by trypan blue staining based optical microscopic analysis relative to control; format: functional, cell-based; conditions: HT-29, 72 h
Method in brief: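 HT-29 cells seeded at 30,000/well, treated 24 h later for 72 h. Cells washed with PBS, trypsinized, resuspended in medium and mixed 1:1 with trypan blue. Viable and dead cells counted by optical microscopy on a counting slide. Each condition analysed 3 times.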

[11] = target: T1, Heat shock factor protein 1 (Homo sapiens) (UniProt Q00613); test: Induction of HSF-1 degradation in human HT-29 cells at 0.5 uM incubated for 24 hrs by Western blot analysis; format: cell-based; method in brief: as §3
T1 sequence (whole entry): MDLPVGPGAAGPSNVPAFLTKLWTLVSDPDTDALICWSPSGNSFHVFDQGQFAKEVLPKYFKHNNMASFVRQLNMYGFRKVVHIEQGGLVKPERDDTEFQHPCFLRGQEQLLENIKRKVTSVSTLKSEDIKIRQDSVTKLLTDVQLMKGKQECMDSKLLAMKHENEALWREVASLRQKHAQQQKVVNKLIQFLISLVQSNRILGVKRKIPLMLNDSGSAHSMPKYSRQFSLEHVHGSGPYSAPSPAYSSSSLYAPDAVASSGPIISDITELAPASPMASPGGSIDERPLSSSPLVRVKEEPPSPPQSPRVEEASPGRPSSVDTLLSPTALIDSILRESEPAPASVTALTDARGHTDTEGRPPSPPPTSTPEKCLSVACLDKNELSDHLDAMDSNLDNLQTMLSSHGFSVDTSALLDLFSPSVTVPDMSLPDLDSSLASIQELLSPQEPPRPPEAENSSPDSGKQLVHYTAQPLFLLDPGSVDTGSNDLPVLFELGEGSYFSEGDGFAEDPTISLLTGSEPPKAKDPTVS

HT-29 [12] = test: Downregulation of HSP27 protein expression in human HT-29 cells at 0.1 to 0.5 uM incubated for 24 hrs by Western blot analysis; format: functional, cell-based; conditions: dose 0.1-0.5 µM; method in brief: as §3
MDA-MB-231 [13] = test: Cytotoxicity against human MDA-MB-231 cells assessed as induction of cell death incubated for 72 hrs by MTT assay; format: functional; conditions: read-out: LC50 (the source's name); method in brief: as §2
HT-29 [14] = test: Downregulation of SDHA protein expression in human HT-29 cells incubated for 24 hrs by Western blot analysis; format: functional, cell-based; conditions: dose 0.1-1 µM, DDE = dose-dependent effect
Method in brief: (§4)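 HT-29 cells exposed 24 h at 0.1, 0.5 and 1 µM; RIPA lysates, 30 µg protein on 4–15% stain-free SDS-PAGE, PVDF transfer. Anti-SDH-A (mouse, 1:500) or anti-SDH-B (rabbit, 1:250) overnight at 4 °C, HRP secondary, ECL. Densitometry normalized to stain-free total protein; duplicate blots.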

HT-29 [15] = test: Cytotoxicity against human HT-29 cells assessed as dead cells at 0.1 to 2 uM incubated for 72 hrs by trypan blue staining based optical microscopic analysis relative to control; format: functional; conditions: dose 0.1-2 µM
Method in brief: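 HT-29 cells were grown in McCoy medium with 10% FBS and 2 mM L-glutamine at 37 °C under 5% CO2, seeded at 30,000 per well and treated 24 h later for 72 h. Cells were PBS-washed, trypsinized, mixed 1:1 with trypan blue, and viable and dead cells were counted by light microscopy. Each condition was run three times.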

HT-29 [16] = test: Cytotoxicity against human HT-29 cells assessed as inhibition of cell growth incubated for 72 hrs by MTT assay; format: functional, cell-based; conditions: HT-29, 72 h
Method in brief: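 HT-29 cells (McCoy medium, 10% FBS, 2 mM glutamine) seeded at 2,500/well, treated 24 h later for 72 h. MTT (5 mg/mL solution) 2 h, formazan dissolved in DMSO, A570 corrected for cell-free blanks with compound. Untreated wells set as 100%. Quadruplicates, at least three independent experiments.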

HT-29 [17] = test: Downregulation of SDHB protein expression in human HT-29 cells incubated for 24 hrs by Western blot analysis; format: functional, cell-based; conditions: dose 0.1-1 µM, DDE = dose-dependent effect; method in brief: as §4
PC-3 = test: Cytotoxicity against human PC-3 cells assessed as induction of cell death incubated for 72 hrs by MTS assay; format: functional; conditions: read-out: LC50 (the source's name)

| SMILES | EC (MDA-MB-231 [4]) | GI50 (MDA-MB-231 [5]) | CC50 (MDA-MB-231 [6]) | pIC50 (MDA-MB-231 [5]) | further results |
| --- | --- | --- | --- | --- | --- |
| Cn1c(=O)c(NC(=O)c2ccc(OCCCCCCCCCCOc3ccc(N(c4ccc(/C=C/c5cc[n+](C)cc5)cc4)c4ccc(/C=C/c5cc[n+](C)cc5)cc4)cc3)cc2)cc2cc(Br)ccc21.[I-].[I-] | – | – | – | – | viability at 1 µM (HCT-116 [1]): 95%; Drug uptake [2]: Active |
| OCCCCCCCCCC[P+](c1ccccc1)(c1ccccc1)c1ccccc1.[Br-] | – | – | – | – | Activity (HT-29 [3]): <=35% |
| Cn1c(=O)c(NC(=O)c2ccc(OCCC[P+](c3ccccc3)(c3ccccc3)c3ccccc3)cc2)cc2cc(Br)ccc21.[Br-] | 0.16 µM | 60 nM | 380 nM | – | – |
| Cn1c(=O)c(NC(=O)c2ccc(OCCCCC[P+](c3ccccc3)(c3ccccc3)c3ccccc3)cc2)cc2cc(Br)ccc21.[Br-] | 0.093 µM | 83 nM | 100 nM | 7.06 | – |
| Cn1c(=O)c(NC(=O)c2ccc(OCCCCCCC[P+](c3ccccc3)(c3ccccc3)c3ccccc3)cc2)cc2cc(Br)ccc21.[Br-] | 0.18 µM | 65 nM | 490 nM | 7.09 | – |
| Cn1c(=O)c(NC(=O)c2ccc(O)cc2)cc2cc(Br)ccc21 | 10.97 µM | 5790 nM | 17600 nM | 5.15 | – |
| Cn1c(=O)c(NC(=O)c2ccc(OCCCCCCCCCC[P+](c3ccccc3)(c3ccccc3)c3ccccc3)cc2)cc2cc(Br)ccc21.[Br-] | 0.037 µM | 8 nM | 180 nM | 8.10 | Activity (HT-29 [7]): Non-Toxic; CC50 (K562): 107 nM; CC50 (HCT-116 [8]): 36 nM; Activity (HT-29 [9]): Active; viability at 1 µM (HCT-116 [1]): 11%; pIC50 (HT-29 [10]): > 7.00; Activity [11]: Active; Activity (HT-29 [12]): Active; CC50 (MDA-MB-231 [13]): 180 nM; Activity (HT-29 [14]): Dde; Activity (HT-29 [15]): <10%; pIC50 (HT-29 [16]): > 7.00; Activity (HT-29 [17]): Dde; Activity (HT-29 [3]): <=68%; CC50 (PC-3): 300 nM |
| Cn1c(=O)c(NC(=O)c2ccc(OCCCC[P+](c3ccccc3)(c3ccccc3)c3ccccc3)cc2)cc2cc(Br)ccc21.[Br-] | 0.091 µM | 76 nM | 110 nM | 7.09 | – |
| COc1ccc(C(=O)Nc2cc3cc(Br)ccc3n(C)c2=O)cc1 | 0.16 µM | 60 nM | 380 nM | – | CC50 (K562): 48000 nM; CC50 (HCT-116 [8]): 7000 nM; CC50 (MDA-MB-231 [13]): 2000 nM; pIC50 (HT-29 [16]): < 4.70; Activity (HT-29 [3]): -30%; CC50 (PC-3): 10000 nM |
| Cn1c(=O)c(NC(=O)c2ccc(OCCCCCCCCCCCC[P+](c3ccccc3)(c3ccccc3)c3ccccc3)cc2)cc2cc(Br)ccc21.[Br-] | 15.2 µM | 11000 nM | 17900 nM | – | – |
| Cn1c(=O)c(NC(=O)c2ccc(OCCCCCCCCCCBr)cc2)cc2cc(Br)ccc21 | – | – | – | 5.15 | – |
| Cn1c(=O)c(NC(=O)c2ccc(OCCCCCCCCCC[P+](c3ccccc3)(c3ccccc3)c3ccccc3)cc2)cc2ccccc21.[Br-] | 0.092 µM | 26 nM | 310 nM | 7.31 | – |
